This is an account of results in ChEMBL document CHEMBL2046340, “Naphthoquinones from Onosma paniculata induce cell-cycle arrest and apoptosis in melanoma Cells” (J Nat Prod, 2012).

One may read the IC50 as the concentration needed to halve the response being measured. Low values mean greater potency in that assay, high ones weaker potency in that assay.

Molecules are shown by their SMILES. Active and inactive are the calls of the source. No cut-off for these calls is given here.

For test [1], the system named is CCRF-CEM. Briefly: Cytotoxicity against human CCRF-CEM cells after 72 hrs by XTT assay. It counts as functional, cell-based. Put shortly: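 CCRF-CEM leukaemia cells in RPMI 1640 with 2 mM glutamine and 10% FBS, 37 °C, 5% CO2. Seeded at 10 000 cells/well and exposed for 72 h to at least eight concentrations, freshly diluted from DMSO into medium (vehicle 0.5% DMSO). XTT with electron coupling reagent was read after 4 h. IC50 came from a four-parameter logistic fit over two passages × three wells; six independent experiments.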
In general terms: Tetrazolium dyes change colour on reduction, which living cells bring about.

The subject of test [2] is MDA-MB-231. Briefly: Cytotoxicity against human MDA-MB-231 cells after 72 hrs by XTT assay. It counts as functional, cell-based. Particulars: MDA-MB-231, 72 h. The gist of the method: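 MDA-MB-231 breast cancer cells, RPMI 1640 with 2 mM glutamine and 10% FBS, 37 °C in 5% CO2. Seeded at 5000 cells/well, adhered overnight, then 72 h exposure over at least eight concentrations with 0.5% DMSO vehicle. XTT readout after 1.5 h. Four-parameter logistic IC50 from two passages each in three wells; mean ± SEM of six experiments.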

Test [3] concerns U-251. Briefly: Cytotoxicity against human U251 cells after 72 hrs by XTT assay. It counts as functional, cell-based. Particulars: U-251, 72 h. Put shortly: (§1)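 U251 glioblastoma and HCT 116 colon cells grown in high-glucose DMEM with 2 mM glutamine and 10% FBS. 5000 cells/well attached overnight, then received at least eight concentrations for 72 h (0.5% DMSO vehicle). XTT read 1.5 h after addition. IC50 by four-parameter logistic fit; two passages × three wells, six independent experiments, mean ± SEM.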

Test [4] deals with HCT-116. Briefly: Cytotoxicity against human HCT116 cells after 72 hrs by XTT assay. Particulars: HCT-116, 72 h. It is filed as functional, cell-based. Put shortly: as §1
Test [5] can be described thus: Cytotoxicity against human SBcl2 cells after 72 hrs by XTT assay. It is filed as functional, cell-based. The following applies: SBcl2, 72 h. The gist of the method: (§2)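 Melanoma lines (SBcl2, WM35, WM9, WM164) kept in RPMI 1640 with 2 mM glutamine and 2% FBS, 37 °C, 5% CO2. Plated at 5000 cells/well overnight and treated 72 h across at least eight concentrations (freshly diluted from DMSO; vehicle 0.5% DMSO). XTT absorbance read after 1.5 h. IC50 from four-parameter logistic curves; two passages in triplicate, six experiments, mean ± SEM.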

A short description of test [6]: Cytotoxicity against human WM35 cells after 72 hrs by XTT assay. It counts as functional, cell-based. Particulars: WM35, 72 h. The gist of the method:
as §2

Test [7] is described as follows: Cytotoxicity against human WM9 cells after 72 hrs by XTT assay. It counts as functional, cell-based. The following applies: WM9, 72 h. Put shortly: as §2
Test [8] is described as follows: Cytotoxicity against human WM164 cells after 72 hrs by XTT assay. It is filed as functional, cell-based. Particulars: WM164, 72 h. Put shortly:
as §2

In test [9] the test system is MRC5. Nature of the test: Cytotoxicity against human MRC5 cells after 72 hrs by XTT assay. It counts as cell-based. The following applies: MRC5, 72 h. The gist of the method: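 MRC-5 lung fibroblasts in MEM with 2 mM glutamine and 10% FBS. Seeded at 10 000 cells/well, attached overnight, then treated 72 h with at least eight concentrations (DMSO stock diluted in medium, 0.5% DMSO vehicle). XTT was added and read 1.5 h later. IC50 came from a four-parameter logistic curve; two passages × triplicate wells, six independent experiments, mean ± SEM.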

Test [10] deals with MRC5. Nature of the test: Selectivity ratio of IC50 for human MRC5 cells to IC50 for human CCRF-CEM cells. Put shortly:
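The ratio uses XTT viability IC50s from a 72 h exposure. MRC-5 fibroblasts were grown in MEM and CCRF-CEM cells in RPMI 1640, both with 10% FBS; both were seeded at 10 000 cells/well. XTT was read after 1.5 h (MRC-5) or 4 h (CCRF-CEM). IC50s came from four-parameter logistic fits over at least eight concentrations, six independent experiments.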

For test [11], the system named is SBcl2. Briefly: Induction of morphological changes in human SBcl2 cells assessed as less density and round shape phenotype with fewer dendrites of cells at IC50 after 24 to 48 hrs. It is filed as functional, cell-based.
The test system of test [12] is WM35. Nature of the test: Induction of morphological changes in human WM35 cells assessed as less density and round shape phenotype with fewer dendrites of cells at IC50 after 24 to 48 hrs. It is filed as functional, cell-based.
In test [13] the test system is WM9. Briefly: Induction of morphological changes in human WM9 cells assessed as less density and round shape phenotype with fewer dendrites of cells at IC50 after 24 to 48 hrs. It is filed as functional, cell-based.
Test [14] relates to WM164. Nature of the test: Induction of morphological changes in human WM164 cells assessed as less density and round shape phenotype with fewer dendrites of cells at IC50 after 24 to 48 hrs. It is filed as functional, cell-based.
A short description of test [15]: Cell cycle arrest in human WM9 cells assessed as accumulation at G2/M phase at IC50 after 12 to 72 hrs using propidium iodide staining by FACS analysis. It counts as functional, cell-based. Put shortly:
(§3)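 Melanoma lines were kept in RPMI 1640 with 2 mM L-glutamine, 2% FBS and penicillin/streptomycin at 37 °C under 5% CO2. Cells were exposed for 12–72 h, with 0.5% DMSO vehicle controls, then trypsinized. 5 × 10^5 cells were fixed in ice-cold 70% EtOH for 10 min at 4 °C, washed in PBS and stained with PI/RNase A for 15 min at 37 °C. Phases were read by flow cytometry; n = 3 means.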

A short description of test [16]: Cell cycle arrest in human WM164 cells assessed as accumulation at G2/M phase at IC50 after 12 to 72 hrs using propidium iodide staining by FACS analysis. It is filed as functional, cell-based. The gist of the method: as §3
Background: A flow cytometer gives signals particle by particle.

Test [17] can be described thus: Cell cycle arrest in human SBcl2 cells assessed as increase of cells accumulation at S phase at IC50 after 12 to 72 hrs using propidium iodide staining by FACS analysis. It is filed as functional, cell-based. Put shortly: as §3
Test [18] can be described thus: Cell cycle arrest in human WM35 cells assessed as increase of cells accumulation at S phase at IC50 after 12 to 72 hrs using propidium iodide staining by FACS analysis. It is filed as functional, cell-based. The gist of the method:
as §3

The nature of test [19]: Induction of apoptosis in human WM9 cells assessed as accumulation at sub-G1 phase at IC50 after 24 […].
Test [20] is described as follows: Induction of apoptosis in human WM35 cells assessed as accumulation at sub-G1 phase at IC50 after 24 […].
The subject of test [21] is SBcl2. Nature of the test: Induction of apoptosis in human SBcl2 cells assessed as accumulation at sub-G1 phase at IC50 after 24 […].
Test [22] has as its system WM164. Briefly: Induction of apoptosis in human WM164 cells assessed as increased accumulation at sub-G1 phase at IC50 after 24 […].

As for `CC(C)=CC[C@@H](OC(=O)CC(C)(C)O)C1=CC(=O)c2c(O)ccc(O)c2C1=O` [BETA-HYDROXYISOVALERYLSHIKONIN], the IC50 was determined as 0.6 µM in test [1]; 4.6 µM in test [2]; 23.6 µM in [3]; 4.1 µM in test [4]; 8.3 µM in test [5]; 13 µM in [6]. Further, the IC50 in test [7] worked out at 12.7 µM; in test [8] it was 30.9 µM; in test [9] it was 3.9 µM. Further, in [10], the “Ratio IC50” value was 6.
As for `CC(C)=CC[C@@H](OC(=O)C=C(C)C)C1=CC(=O)c2c(O)ccc(O)c2C1=O` [DIMETHYLACRYLSHIKONIN], the IC50 is 1.9 µM in test [1]; 23.2 µM in test [2]; 30.8 µM in test [3]; 20 µM in [4]; 1.1 µM in test [5]; 2.3 µM in test [6]. The results for the concentration for half-maximal inhibition (IC50) in [7], in test [8] and in test [9] were 2.7 µM, 8.3 µM and 2.4 µM, respectively. Besides, in test [10], the Ratio IC50 amounted to 1.3. In addition, the outcome in test [11], in test [12], in test [13], in test [14], in test [15] and in test [16] was Active. Besides, the result in [17] and in test [18] was Active. The Activity in test [19], in test [20], in test [21] and in test [22] was 20% each time.
As to `CC(=O)O[C@H](CC=C(C)C)C1=CC(=O)c2c(O)ccc(O)c2C1=O` [ACETYLSHIKONIN], the IC50 in [1] is 1 µM; in [2], 11.3 µM; in test [3], 15.9 µM; in test [4] it was 9 µM; in test [5], 13 µM; in [6], 30.7 µM. Further, the IC50 was determined as 23.5 µM in test [7], 71.5 µM in [8] and 2.6 µM in test [9]. In addition, the Ratio IC50 in [10] came out at 2.6.
For the molecule `CC[C@]1(O)C[C@@H]2CN(CCc3c([nH]c4ccccc34)[C@@](C(=O)OC)(c3cc4c(cc3OC)N(C)[C@H]3[C@@](O)(C(=O)OC)[C@H](OC(C)=O)[C@]5(CC)C=CCN6CC[C@]43[C@@H]65)C2)C1` [VINBLASTINE], the IC50 in test [1] is 0.0094 µM; in test [2], 0.031 µM; in test [3], 0.0081 µM; in test [4], 0.0087 µM; in test [5], 0.011 µM; in test [6], 0.0035 µM. Also, the IC50 came out at 0.015 µM in [7], 0.0042 µM in test [8] and 0.024 µM in test [9].
